Activity calls are given as the source filed them. The calls are words filed in the database; no cut-off is given here.
Assays:
B-cell line = experiment: Immunomodulatory activity in Kunming mouse B cells assessed as inhibition of LPS-induced cell proliferation at 40 uM after 48 hrs by MTT assay; assay type: functional, cell-based
How it was run: (§1)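 Splenocytes came from three male KM mice (25 g), seeded at 5 × 10^5 cells/well. Stimulation was 5 μg/mL ConA (T cells) or 10 μg/mL LPS (B cells), with compounds in DMSO at final 40 μM. After 48 h culture, MTT was read at 570 nm. Stimulated and unstimulated controls set baseline proliferation.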

Staphylococcus aureus = experiment: Antimicrobial activity against Staphylococcus aureus by agar well diffusion method; assay type: functional, organism-based
How it was run: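 Agar-well diffusion against S. aureus (Gram-positive) and a Gram-negative organism the paper calls C. bacillus. Cefotaxime sodium and tetracycline served as positive controls, with solvent DMSO as the negative control.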

Escherichia coli = experiment: Antimicrobial activity against Escherichia coli by agar well diffusion method
Murine T-cell line = experiment: Immunomodulatory activity in Kunming mouse T cells assessed as inhibition of ConA-induced cell proliferation at 40 uM after 48 hrs by MTT assay; assay type: functional, cell-based; how it was run: as §1
MCF7 = experiment: Antiproliferative activity against human MCF7 cells after 48 hrs by MTT assay; assay type: functional, cell-based; settings: MCF7, 48 h
How it was run: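 Cells were grown in RPMI 1640 with 10% FBS, penicillin and streptomycin at 37 °C in 5% CO2 and seeded at 5000 cells/well. Compounds (50, 25, 12.5, 6.25, 3.12, 1.56 μM; final DMSO 0.5%) were added 24 h later and incubated 48 h. MTT was added for 4 h, cells lysed in SDS/isopropanol/HCl, and A570 read. Runs were triplicate, with doxorubicin as positive control. IC50 came from means ± SEM.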

Row | SMILES | inhibition (B-cell line) | Activity (Staphylococcus aureus) | Activity (Escherichia coli) | inhibition (Murine T-cell line) | IC50 (MCF7)
1 | C/C1=C\[C@H]2C=C(CO)[C@@H](C)[C@H]3[C@H](CC(C)C)NC(=O)[C@]32C(=O)CCC(=O)[C@H](O)CC1 | Active | inactive | inactive |  | 
2 | C/C1=C\[C@@H](C)C/C=C/[C@H]2[C@H](O)[C@@]3(C)O[C@@]4(CC(=O)c5ccccc5N)NC(=O)[C@]2(C(=O)CC[C@H](O)C1=O)[C@H]4[C@@H]3C |  | inactive | inactive | Active | 
3 | C/C1=C\[C@@H](C)C/C=C/[C@H]2[C@@H]3O[C@]3(C)[C@@H](C)[C@H]3[C@H](C(O)c4c[nH]c5ccccc45)NC(=O)[C@]32C(=O)CC[C@H](O)C1=O (stereo in doubt; 6) | Active | inactive | inactive | Active | 
4 | C/C1=C\[C@@H](C)C/C=C/[C@H]2[C@H](O)[C@@]3(C)O[C@@]4(CC56OC5Nc5ccccc56)NC(=O)[C@]2(C(=O)CC[C@H](O)C1=O)[C@H]4[C@@H]3C (stereo in doubt; 11) [listing 1 of 2 here] |  | inactive | inactive |  | 
5 | C/C1=C\[C@@H](C)C/C=C/[C@H]2[C@H](O)[C@@]3(C)O[C@@]4(CC56OC5Nc5ccccc56)NC(=O)[C@]2(C(=O)CC[C@H](O)C1=O)[C@H]4[C@@H]3C (stereo in doubt; 12) |  | inactive | inactive | Active | 
6 | C=C1[C@@H](C)[C@H]2[C@H](C(OC)c3c[nH]c4ccccc34)NC(=O)[C@]23C(=O)CC[C@H](O)C(=O)/C(C)=C/[C@@H](C)C/C=C/[C@H]3[C@@H]1O (stereo in doubt; 8) [listing 1 of 2 here] | Active | inactive | inactive | Active | 
7 | C/C1=C\[C@H]2C=C(CO)[C@@H](C)[C@H]3[C@H](CC(C)C)NC(=O)[C@]32C(=O)CC[C@@H](O)C(=O)CC1 |  | inactive | inactive | Active | 
8 | C=C1[C@@H](C)[C@H]2[C@H](C(OC)c3c[nH]c4ccccc34)NC(=O)[C@]23C(=O)CC[C@H](O)C(=O)/C(C)=C/[C@@H](C)C/C=C/[C@H]3[C@@H]1O (stereo in doubt; 8) [listing 2 of 2 here] |  |  |  |  | 20.7 µM
9 | C/C1=C\[C@@H](C)C/C=C/[C@H]2[C@@H]3O[C@]3(C)[C@@H](C)[C@H]3[C@H](C(O)c4c[nH]c5ccccc45)NC(=O)[C@]32C(=O)CC[C@H](O)C1=O (stereo in doubt; 5) |  | inactive | inactive | Active | 
10 | C/C1=C\[C@H]2C=C(CO)[C@@H](C)[C@H]3[C@H](CC(C)C)NC(=O)[C@]32C(=O)CCC(=O)[C@@H](O)CC1 |  | inactive | inactive | Active | 
11 | COC(c1c[nH]c2ccccc12)[C@@H]1NC(=O)[C@@]23C(=O)CC[C@H](O)C(=O)/C(C)=C/[C@@H](C)C/C=C/[C@H]2[C@H](O)C(C)=C(C)[C@@H]13 (stereo in doubt; 10) | Active | inactive | inactive |  | 
12 | C/C1=C\[C@@H](C)C/C=C/[C@H]2[C@H](O)[C@@]3(C)O[C@@]4(CC56OC5Nc5ccccc56)NC(=O)[C@]2(C(=O)CC[C@H](O)C1=O)[C@H]4[C@@H]3C (stereo in doubt; 11) [listing 2 of 2 here] |  |  |  |  | 27.9 µM
13 | C/C1=C\[C@H]2C=C(CO)[C@@H](C)[C@H]3[C@H](CC(C)C)NC(=O)[C@]32C(=O)CC[C@H](O)C(=O)CC1 |  | inactive | inactive | Active | 
14 | C=C1[C@@H](C)[C@H]2[C@H](C(OC)c3c[nH]c4ccccc34)NC(=O)[C@]23C(=O)CC[C@H](O)C(=O)/C(C)=C/[C@@H](C)C/C=C/[C@H]3[C@@H]1O (stereo in doubt; 7) | Active | inactive | inactive | Active | 
15 | COC(c1c[nH]c2ccccc12)[C@@H]1NC(=O)[C@@]23C(=O)CC[C@H](O)C(=O)/C(C)=C/[C@@H](C)C/C=C/[C@H]2[C@H](O)C(C)=C(C)[C@@H]13 (stereo in doubt; 9) | Active | inactive | inactive | Active | 
